The target in the assay is Fluorogen activating protein scFv HL1.1-TO1 (AM2.2, synthetic construct). Briefly: competition with TO1-2p for soluble AM2.2 – biochemical, soluble FAP, fluorescence competition, artefact control for beta2AR internalization ligand project, dose response (AID 651938). Conditions: Soluble FAP AM2.2 with TO1-2p fluorogen. In short, it runs like this:
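System: soluble purified FAP AM2.2; also added: TO1-2p fluorogen, 10× Kd; compound dosing: serial dilution series, water-diluted DMSO stocks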

We go through two compounds from PubChem BioAssay AID651938 (NMMLSC, 2012).

As a reminder, the EC50 is the concentration that produces a half-maximal response. As for `CN(CC(=O)N1CCN(c2ccccn2)CC1)S(=O)(=O)c1ccc(Cl)cc1`, the concentration for a half-maximal effect (EC50) is 2.73 µM.

As for `Cc1ccc(S(=O)(=O)N(C)CC(=O)N2CCN(c3ccccn3)CC2)cc1`, the EC50 is 19.8 µM.
